For experiment [1], the system named is Staphylococcus aureus. Nature of the experiment: Antibacterial activity against Staphylococcus aureus ATCC 29213 incubated for 16 to 18 hrs by broth microdilution method. Format: functional. Summed up: (§1)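 Colonies pre-grown 16−18 h at 37 °C in moist 5% CO₂ (Staph. aureus on LB agar; the others on GC agar with 1% IsoVitaleX), then diluted in BHI + 1% IsoVitaleX. Inoculum set by OD (600 nm Staph. aureus and S. pneumoniae; 550 nm N. meningitidis) to give ∼5 × 10⁵ cfu/mL per well. Twofold dilutions run 128–0.0625 μg/mL final. DMSO-only and medium blanks were included, with three independent plates, incubated 16−18 h at 37 °C in 5% CO₂.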
(In general: In broth dilution the organism is exposed to a series of concentrations in liquid medium.)

For experiment [2], the target named is ATP-dependent Clp protease proteolytic subunit (Escherichia coli (strain K12)) (UniProt P0A6G7). Nature of the experiment: Activation of Escherichia coli ClpP assessed as degradation of casein-FITC substrate at 5 uM fluorescence-based biochemical assay.
Chain of ATP-dependent Clp protease proteolytic subunit (Escherichia coli (strain K12)) (P0A6G7 whole entry): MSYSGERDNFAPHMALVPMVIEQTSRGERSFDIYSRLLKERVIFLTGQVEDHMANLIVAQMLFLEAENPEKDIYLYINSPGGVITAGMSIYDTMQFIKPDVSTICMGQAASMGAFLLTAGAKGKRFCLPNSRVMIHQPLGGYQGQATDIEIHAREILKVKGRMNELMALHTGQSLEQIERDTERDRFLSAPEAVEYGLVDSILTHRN
Experiment [3] deals with Streptococcus pneumoniae. Nature of the experiment: Antibacterial activity against Streptococcus pneumoniae ATCC 49619 incubated for 16 to 18 hrs by broth microdilution method. Format: functional. In a few lines: as §1
In experiment [4] the test system is Neisseria meningitidis. Nature of the experiment: Antibacterial activity against Neisseria meningitidis H44/76 incubated for 16 to 18 hrs by broth microdilution method. In kind it is functional. Summed up: as §1
Experiment [5] addresses ATP-dependent Clp protease proteolytic subunit (Escherichia coli (strain K12), UniProt P0A6G7). In words: Activation of Escherichia coli ClpP by ITC method. For orientation: Isothermal titration calorimetry measures the heat released or taken up as one component is titrated into another.

Each structure is given as a SMILES string. ≈ marks a conversion by molar mass, not a printed value. Calls of active or inactive are those of the source. Where a SMILES comes first, the peptide text is derived from it. Bridges are numbered along the chain shown (N, C = ends). [ ]: non-standard residue; d: D form. The star is where a group is joined. Octatrienoyl(2E,4E,6E) = C/C=C/C=C/C=C/C(=O)*; Hexadienoyl(2E,4E) = C/C=C/C=C/C(=O)*; Pro(4R-Me) = C[C@H]1CN[C@H](C(=O)O)C1; NMeA = CN[C@@H](C)C(=O)O; X1 = CCC/C=C/C=C/C(=O)*

As a reminder, the MIC is the smallest concentration in the dilution series that meets the test's criterion for growth inhibition. High values mean a need for much substance, low ones inhibition by little substance. In general, Kd refers to the free concentration of one partner at which half of the binding sites on the other are occupied at equilibrium, for simple one-to-one binding.

Chain of ATP-dependent Clp protease proteolytic subunit (P0A6G7 whole entry): as above

As to `CCC/C=C/C=C/C(=O)N[C@@H](Cc1ccccc1)C(=O)N[C@H]1COC(=O)[C@@H]2C[C@@H](C)CN2C(=O)[C@H](C)NC(=O)[C@H](C)N(C)C(=O)[C@@H]2CCCN2C1=O` (X1-FSP[NMeA]A[Pro(4R-Me)]; ester 2-C), the MIC in experiment [1] is 0.5 µg/mL (≈ 0.694 µM); in experiment [3] it was below 0.0625 µg/mL; in experiment [4] it was below 0.0625 µg/mL. Further, in experiment [2], the result was Active.
As to `C[C@@H]1C[C@H]2C(=O)OC[C@H](NC(=O)[C@H](Cc3ccccc3)NC(=O)/C=C/C=C/CO)C(=O)N3CCC[C@H]3C(=O)N(C)[C@@H](C)C(=O)N[C@@H](C)C(=O)N2C1` (stereo in doubt), the MIC in experiment [1] stood at 128 µg/mL (≈ 181 µM); in experiment [3], 0.25 µg/mL (≈ 0.353 µM); in experiment [4], 64 µg/mL (≈ 90.3 µM). Besides, the result in experiment [2] was inactive.
The matching figures for `C/C=C/C=C/C(=O)N[C@@H](Cc1ccccc1)C(=O)N[C@H]1COC(=O)[C@@H]2CCCN2C(=O)[C@H](C)NC(=O)[C@H](C)N(C)C(=O)[C@@H]2CCCN2C1=O` ({Hexadienoyl(2E,4E)}-FSP[NMeA]AP; ester 2-C): 16 µg/mL (≈ 23.6 µM), 0.25 µg/mL (≈ 0.368 µM), 4 µg/mL (≈ 5.89 µM) and “inactive”.
Turning to `C/C=C/C=C/C(=O)N[C@@H](Cc1ccccc1)C(=O)N[C@H]1COC(=O)[C@@H]2C[C@@H](C)CN2C(=O)[C@H](C)NC(=O)[C@H](C)N(C)C(=O)[C@@H]2CCCN2C1=O` ({Hexadienoyl(2E,4E)}-FSP[NMeA]A[Pro(4R-Me)]; ester 2-C), the results for the minimum inhibitory concentration (MIC) in experiment [1], in experiment [3] and in experiment [4] were 4 µg/mL (≈ 5.77 µM), 0.125 µg/mL (≈ 0.18 µM) and 2 µg/mL (≈ 2.89 µM), respectively. Besides, the outcome in experiment [2] was inactive.
In experiment [5], `C/C=C/C=C/C=C/C(=O)N[C@@H](Cc1ccccc1)C(=O)N[C@H]1COC(=O)[C@@H]2CCCN2C(=O)[C@H](C)NC(=O)[C@H](C)N(C)C(=O)[C@@H]2CCCN2C1=O` ({Octatrienoyl(2E,4E,6E)}-FSP[NMeA]AP; ester 2-C) came in with a Kd of 700 nM. Moreover, the figures for the MIC in experiment [1], in experiment [3] and in experiment [4] were 16 µg/mL (≈ 22.7 µM), 0.5 µg/mL (≈ 0.709 µM) and 0.5 µg/mL (≈ 0.709 µM), respectively. The outcome in experiment [2] was Active.
Take `C/C=C/C=C/C=C/C(=O)N[C@@H](Cc1ccccc1)C(=O)N[C@H]1COC(=O)[C@@H]2C[C@@H](C)CN2C(=O)[C@H](C)NC(=O)[C@H](C)N(C)C(=O)[C@@H]2CCCN2C1=O` ({Octatrienoyl(2E,4E,6E)}-FSP[NMeA]A[Pro(4R-Me)]; ester 2-C): the equilibrium dissociation constant (Kd) in experiment [5] came out at 300 nM. Besides, the MIC in experiment [1] was 4 µg/mL (≈ 5.56 µM); in experiment [3], below 0.0625 µg/mL; in experiment [4], 0.125 µg/mL (≈ 0.174 µM). The outcome in experiment [2] was Active.
For the compound `NC[C@@H]1O[C@@H](O[C@H]2[C@H](O)[C@@H](O[C@H]3O[C@H](CO)[C@@H](O)[C@H](N)[C@H]3O)[C@H](N)C[C@@H]2N)[C@@H](O)[C@H](O)[C@H]1O` [KANAMYCIN A], the MIC in experiment [4] amounted to 64 µg/mL (≈ 132 µM).
On to `CN[C@H](CC(C)C)C(=O)N[C@H]1C(=O)N[C@@H](CC(N)=O)C(=O)N[C@H]2C(=O)N[C@H]3C(=O)N[C@H](C(=O)N[C@H](C(=O)O)c4cc(O)cc(O)c4-c4cc3ccc4O)[C@H](O)c3ccc(c(Cl)c3)Oc3cc2cc(c3O[C@@H]2O[C@H](CO)[C@@H](O)[C@H](O)[C@H]2O[C@H]2C[C@](C)(N)[C@H](O)[C@H](C)O2)Oc2ccc(cc2Cl)[C@H]1O` [VANCOMYCIN], for which, in experiment [3], the minimum inhibitory concentration (MIC) came out at 2 µg/mL (≈ 1.38 µM).

These data come from ChEMBL document CHEMBL3352552, “Total synthesis and antibacterial testing of the A54556 cyclic acyldepsipeptides isolated from Streptomyces hawaiiensis” (J Nat Prod, 2014).
